Source: PubChem (Johns Hopkins Ion Channel Center)
KCNK9 inh: KCNK9 potassium channel inhibitors, primary screen, HEK293 cells, thallium flux | Potassium channel subfamily K member 9 (Homo sapiens), Q9NPC2 | FluxOR thallium flux fluorescence; hits give low values | B-score at 10 µM | hit rate 1.2% among 310,000 | AID 488922, 2010;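 active means ratio B-score over 3 SD below the library mean, with starting fluorescence within 5 SD of its mean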;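 further: negative B-score means less thallium flux so channel inhibition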
hERG protect: hERG rescue from dofetilide block, primary screen, cell-based, CHO-hERG, FluxOR thallium flux, dofetilide IC70; Voltage-gated inwardly rectifying potassium channel KCNH2 (Homo sapiens), Q12809; dofetilide IC70 present; activation (rescue from dofetilide block), less the hit threshold, % at 10 µM; hit rate 0.51% among 310,000; AID 1511, 2009;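 active means activation above the mean of controls blocked by dofetilide plus 5 SD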;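 further: thallium influx through hERG after potassium depolarization seen as dye fluorescence rise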
KCNK3 block: human KCNK3 channel inhibitors, primary screen, CHO cells, FluxOR thallium flux, B-score; hit rate 0.84% among 340,000; B-score at 10 µM; AID 602410, 2012; FluxOR fluorescence; hits give low values; Potassium channel subfamily K member 3 (Homo sapiens), O14649;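 active means B-score under library mean minus 4 SD, starting fluorescence ratio at most library mean plus 5 SD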;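 further: more negative B-score means stronger inhibition of thallium flux through KCNK3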
KCNQ1 block: inhibitors of human KCNQ1 channel, primary screen, cell-based, thallium flux, high-throughput; AID 2642, 2010; hit rate 1.3% among 310,000; CHO-K1 KCNQ1, FluxOR thallium flux fluorescence; hits give high values; Potassium voltage-gated channel subfamily KQT member 1 (Homo sapiens), P51787; B-score at 10 µM;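 active means compounds whose thallium flux B-score, printed positive for inhibition, exceeds three library SD while starting fluorescence stays within three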;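 further: channel opened by potassium depolarization with thallium stimulus after 20 min compound exposure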
Target sequence (P51787 whole entry, looked up): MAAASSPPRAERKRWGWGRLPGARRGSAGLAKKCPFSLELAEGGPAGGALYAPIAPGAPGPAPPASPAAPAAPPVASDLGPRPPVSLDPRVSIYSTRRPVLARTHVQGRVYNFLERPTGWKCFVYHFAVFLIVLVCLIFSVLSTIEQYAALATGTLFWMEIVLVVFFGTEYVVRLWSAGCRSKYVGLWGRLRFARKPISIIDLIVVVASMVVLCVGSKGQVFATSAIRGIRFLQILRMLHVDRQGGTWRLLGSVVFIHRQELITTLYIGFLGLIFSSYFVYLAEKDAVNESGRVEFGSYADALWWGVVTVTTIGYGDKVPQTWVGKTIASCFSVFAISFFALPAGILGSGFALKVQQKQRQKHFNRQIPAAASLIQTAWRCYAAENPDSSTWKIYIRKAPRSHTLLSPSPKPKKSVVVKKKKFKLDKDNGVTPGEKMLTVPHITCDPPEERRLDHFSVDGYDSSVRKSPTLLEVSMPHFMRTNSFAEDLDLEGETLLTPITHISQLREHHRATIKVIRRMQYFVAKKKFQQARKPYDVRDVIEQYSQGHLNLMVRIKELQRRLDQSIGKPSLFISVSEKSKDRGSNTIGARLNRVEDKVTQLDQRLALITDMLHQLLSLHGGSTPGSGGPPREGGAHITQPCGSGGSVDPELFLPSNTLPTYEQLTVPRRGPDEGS
KCNQ1 pot: potentiators or activators of KCNQ1 channel, primary screen, cell-based, thallium flux, high-throughput; B-score at 10 µM; CHO-K1 KCNQ1, thallium flux FluxOR fluorescence; hits give high values; hit rate 0.35% among 310,000; AID 2648, 2010;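 active means fluorescence ratio B-score, a plate-corrected score, at least three library SD, with initial intensity B-score within 5 SD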
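System: CHO-K1 cells stably expressing KCNQ1 / Medium: assay buffer for compound exposure, DMSO matched across wells / Reagent: thallium- and potassium-containing depolarizing buffer / Compound: one concentration, matched DMSO / Incubation: 20 min compound pretreatment at room temperature / Measured by: kinetic FluxOR fluorescence, 10 s baseline plus 110 s post-stimulus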
Kir21 inh: inhibitors of mouse Kir2.1 inward-rectifier potassium channel; Inward rectifier potassium channel 2 (Mus musculus), P35561; HEK293-Kir2.1, FluxOR thallium flux fluorescence; hits give low values; B-score at 10 µM; hit rate 0.85% among 310,000; AID 1672, 2009;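 active means fluorescence ratio B-score at or below minus 3 SD of library scores, with starting-brightness B-score within 2 SD, cut at about -4.2 in these data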;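 further: channel flux triggered by added potassium and thallium sulfate stimulus; B-score of peak minus minimum fluorescence over baseline after thallium stimulus; more negative B-score means stronger Kir2.1 block with less thallium influx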
* hit, by the source's call; i = inactive; · = not tested or not shown. Compounds with a hit are over-represented: about 3.7% of the library has one in this group of screens.

SMILES	KCNK9 inh	hERG protect	KCNK3 block	KCNQ1 block	KCNQ1 pot	Kir21 inh
CCOc1cccc2cc(-c3cn4cc(C)ccc4n3)c(=O)oc12	i	10.5*	i	i	i	-1.22
CCOC(=O)c1cc(CC)sc1NC(=O)CN1C(=O)C(=O)N(CC(C)C)C1=O	i	-7.2	i	i	i	1.57
Cc1ccc(/C=N/NC(=O)CSc2nc3ccccc3n2Cc2ccccc2)o1	i	-11.8	i	i	i	-0.02
CCNc1nc(SCCOc2ccc(C)cc2)nc(N(C)C)n1	i	-11.3	i	i	i	-0.42
c1ccc(-c2nc(N3CCNCC3)nc3ccccc23)cc1	i	-11.4	i	i	i	-7.15*
CC(Nc1nc(-c2ccccc2F)nc2ccccc12)c1ccccc1 (stereo unspecified)	-7.46*	-8.1	i	i	i	-0.54
COc1cccc(CNC(=O)c2cccc(S(=O)(=O)N3CCN(Cc4ccccc4)CC3)c2)c1	·	·	i	·	·	·
COc1ccc(C(=O)Nc2cccc(NC(=O)c3cccs3)c2)cc1OC	i	-6.7	i	i	i	-0.94
COc1ccc(CC(=O)Nc2nnc(SCC(=O)NCc3ccco3)s2)cc1OC	i	-7.6	i	i	i	1.01
Cc1ccc(C2N(C)C(=O)c3ccccc3N2C)cc1 (stereo unspecified)	i	-7.7	i	i	i	0.04
O=C(NC(=S)Nc1ccc(Br)cn1)c1cncc(Br)c1	i	-0.3	i	i	i	-0.77
CCOc1ccc(C(=O)Oc2ccc(NC(C)=O)cc2)cc1	i	-8.7	·	i	i	0.09
CCOC(=O)Cc1csc(NC(=O)COc2ccc(N(C)S(=O)(=O)c3ccc(C)cc3)cc2)n1	-6.75*	-13.9	i	i	i	-1.09
CCOC(=O)C1=C(c2ccccc2)NC(SCC(=O)Nc2ccc(C)cc2)=C(C#N)C1c1ccco1 (stereo unspecified)	i	3.2	i	i	i	2.3
COCCNC(=O)/C(C#N)=C/c1ccc(OC(=O)c2cccs2)c(OC)c1	i	-10.7	i	i	i	-6.02*
CCCc1nc2c(s1)CCc1onc(-c3ccc(Br)cc3)c1-2	i	-9.4	i	i	i	0.01
Cc1onc(-c2ccccc2)c1C(=O)NNC(=S)NC(=O)c1ccc(Br)cc1	i	-16.1	i	i	34*	1.77
CC(C(=O)N1CCCC1)N1CCN(c2ccccc2O)CC1 (stereo unspecified)	i	11.2*	i	i	i	2.6
O=C(Nc1ccsc1C(=O)O)c1ccc(Cl)cc1	i	-10.8	i	i	i	0.18
OC(c1ccccc1)C(NCCNCc1ccccc1)c1ccccc1 (stereo unspecified)	·	·	i	·	·	·
COCCCn1c(SCC(=O)NC2CCCCC2)nnc1-c1ccco1	i	-10.6	i	i	i	-1.65
Nc1ccc(C2(c3ccc(N)cc3)OC(=O)c3ccccc32)cc1	i	-4.0	i	i	i	0.24
CCCc1nc2ccc(NC(=O)c3cccs3)cc2c(=O)n1Cc1ccccc1Cl	-6.77*	-5.7	i	i	i	-1.12
Cc1ccc(O)c(C(=O)CC(=O)c2cccc(F)c2)c1	i	-1.2	i	i	27*	-0.92
CN1OC[C@@H]2CN[C@H](c3cccc(-c4ccc(C#N)cc4)c3)C[C@@H]21	·	·	i	·	·	·
SMILES	KCNK9 inh	hERG protect	KCNK3 block	KCNQ1 block	KCNQ1 pot	Kir21 inh
O=C(Nc1ccccc1N1CCCC1)C1CCN(S(=O)(=O)c2ccccc2C(F)(F)F)CC1	i	-4.4	i	i	i	1.63
COc1ccccc1CNS(=O)(=O)c1ccc(Cl)s1	i	-3.5	i	i	i	-1.66
N/C(COc1cc(Cl)cc(Cl)c1)=N\O	i	-4.1	i	i	i	-2.06
C=CCC(C)(NCc1ccccc1)c1ccc(C)cc1 (stereo unspecified)	i	-1.6	i	i	i	-4.88*
Cc1ccc(S(=O)(=O)N2CCOCC2)cc1N/N=C(\C#N)c1nc2ccccc2[nH]1	i	-16.4	i	6*	i	-0.47
Cc1ccc(C2CC(=O)NC(SCc3ccccc3)=C2C#N)cc1 (stereo unspecified)	i	-11.5	i	i	i	-4.35*
Oc1ccc(CNc2ccccc2F)c2cccnc12	i	-10.9	i	7*	i	-0.55
N=c1c2c(ncn1CCCO)Oc1c(ccc3ccccc13)C2c1ccccc1 (stereo unspecified)	i	-17.7	i	i	i	-3.72
CCC(C(=O)Nc1ccccc1N1CCCC1)c1ccccc1 (stereo unspecified)	i	-8.7	i	i	i	-1.81
CCN(CC(=O)NCCc1ccc(S(N)(=O)=O)cc1)Cc1nc2ccccc2c(=O)[nH]1	i	4.8*	i	i	i	-0.13
CSCCC(NC(=O)CCNC(=O)c1ccccc1Cl)c1nc2ccccc2[nH]1 (stereo unspecified)	·	·	i	·	·	·
COc1ccc(-c2c(-c3ccsc3)oc3ccc(N4CCOCC4)cc23)cn1	-7.92*	-8.0	i	i	i	-1.89
COc1cc(S(=O)(=O)NCc2ccncc2)ccc1Br	i	-12.8	i	i	i	1.08
Cc1ccc2[nH]c(=O)c(CN(CCCN3CCOCC3)C(=O)Nc3ccc(Cl)cc3)cc2c1	i	-30.3	i	i	i	0.89
CN(C)c1ccc(NC(=O)Cn2ncn3c(cc4ccccc43)c2=O)cc1	i	8.9*	i	i	i	-0.04
CS(=O)(=O)N1CCc2cc(C(=O)Nc3ccc(Br)cc3)ccc21	i	-8.0	i	i	i	1.71
CCc1c(C)nc2cc(-c3ccc(OC)c(OC)c3)nn2c1NCC1CC1	-6.68*	-28.1	i	i	i	0.82
CC12CCC(C(=O)N(CSC(=S)N/N=C\c3ccccc3Cl)C1=O)C2(C)C (stereo unspecified)	i	-6.3	i	i	35*	-0.14
Oc1ccccc1-c1nc(NC2CCCC2)c2ccccc2n1	i	-8.0	i	i	i	1.19
CCOC(=O)c1c(C)[nH]c(C(=O)N/N=C/c2cc([N+](=O)[O-])ccc2O)c1C	i	-17.2	i	9*	i	0.87
